PHOSPHO1 block – PubChem AID 1565; inhibition, % at 13.3 µM; 290,000 tested, 1.1% active; recombinant PHOSPHO1, absorbance phosphatase assay; in the data active = inhibition above about 60%
Target sequence (Q8TCT1 whole entry, looked up): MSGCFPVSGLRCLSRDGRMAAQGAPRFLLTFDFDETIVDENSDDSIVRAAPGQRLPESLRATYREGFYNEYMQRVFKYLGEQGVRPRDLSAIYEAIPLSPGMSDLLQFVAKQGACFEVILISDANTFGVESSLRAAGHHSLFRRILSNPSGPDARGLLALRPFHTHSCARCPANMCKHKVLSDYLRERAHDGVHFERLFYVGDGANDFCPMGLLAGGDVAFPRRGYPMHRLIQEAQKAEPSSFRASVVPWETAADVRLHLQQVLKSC
HSF1 inh – HSF1 inhibitors in luciferase reporter cells, primary screen, cell-based, NIH3T3, luminescence; AID 2098, 2009; activity change, negative = inhibition, % at 7.5 µM (by protocol); NIH3T3-HGL HSE-luciferase, MG132-induced, luminescence 8 h; stronger effect = lower value; 300,000 tested, 0.77% active;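 active = more than half of replicate wells show activity change below -50%, luminescence cut by over half; inconclusive = some wells, but at most half, below -50%; inactive = no replicate well below -50%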;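 also: luciferase reports HSF-1 transcriptional activity via heat shock element; 0% = median of DMSO wells and -100% = zero luminescence signal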
core dimer inh – inhibitors of HCV core protein dimerization, primary screen, biochemical, TR-FRET, high-throughput; TR-FRET GST/Flag-core106 dimerization, 1536-well; inhibition, % at 5 µM; 300,000 tested, 0.33% active; AID 1899, 2009;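 active = inhibition above the mean of all tested compounds plus 3 SD, set per screening campaign, cut at about 45% in these data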
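test system = GST/Flag-tagged HCV core106 proteins | probe or stimulus = Eu donor and XL665 acceptor anti-tag antibodies | times = compound-protein-antibody incubation 4 h at 22.5 °C | signal = TR-FRET, excitation 340 nm, emission 617 and 671 nm | measure = percent inhibition of core106 dimerization signal | controls = wells lacking GST-core106 and wells with excess unlabelled core106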
ALR inh – inhibitors of human ALR sulfhydryl oxidase, primary screen, biochemical, H2O2 detection, HRP-luminol luminescence, single point; inhibition, % (no concentration beside the values); FAD-linked sulfhydryl oxidase ALR (Homo sapiens), P55789; purified ALR, DTT oxidation; 290,000 tested, 3.8% active;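 active = mean replicate inhibition above about 79%, with every replicate also reaching it, limit read from the data; inconclusive = only one of the two criteria met; inactive = mean below limit and not every replicate reaching it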
Target sequence (P55789 whole entry, looked up): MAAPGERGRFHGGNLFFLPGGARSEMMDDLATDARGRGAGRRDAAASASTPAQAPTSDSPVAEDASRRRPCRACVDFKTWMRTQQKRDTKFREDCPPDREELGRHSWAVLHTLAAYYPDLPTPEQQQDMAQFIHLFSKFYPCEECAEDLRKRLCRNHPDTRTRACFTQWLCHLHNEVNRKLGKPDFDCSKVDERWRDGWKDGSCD
AI-2 QS mod – Vibrio harveyi AI-2 quorum sensing modulators, primary screen, JMH597 strain, luminescence/OD600 ratio; Vibrio harveyi JMH597 AI-2 luminescence/OD600 ratio, 9 h; stronger effect = lower value; strain lacks LuxN and CqsS sensors; 0 = neutral-control median; AID 2094, 2009; 300,000 tested, 0.4% active; activity change, % at 7.5 µM; in the data active = activity change below about -75%, passing the limit was not always enough; inconclusive = no clear call, values can overlap the other calls;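 also: luminescence divided by OD600 gain over 9 h not by final OD600 alone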
HSF1 activator – HSF-1 activators, primary screen, NIH3T3-HGL cells, MG132 stress, luminescence, single point. NIH3T3-HGL HSF-1 luciferase reporter, 8 h; 100% = twice DMSO control signal. activation, % at 9 µM. 300,000 tested, 1.7% active;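 active = mean replicate activation of at least 50% with a set share of replicates each reaching 50%; inconclusive = only one of those two conditions met; inactive = mean below 50% and too few replicates reaching it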;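 also: 0% = median of the neutral control wells and 100% = twice that signal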
* hit, by the source's call; ? = inconclusive; / = not tested or not shown. This is a sample that favours compounds with a hit; in the whole collection about 6.8% have one here.

SMILES | PHOSPHO1 block | HSF1 inh | core dimer inh | ALR inh | AI-2 QS mod | HSF1 activator
C=CCOC(=O)/C(=C/c1cccc2ccccc12)NC(=O)c1ccccc1 | 5.7 | 54.1 | -0.7 | -14.0 | -18.4 | 72.3*
COc1ccc(S(=O)(=O)N2CCN(C(=O)C3CCCO3)CC2)cc1 (configuration not stated) | 36.6 | -4.0 | -0.4 | 1.6 | 17.8 | -0.4
COC(=O)Cc1[nH]nc2c1C(c1cc(OC)c(OC)c(OC)c1)C(C#N)=C(N)O2 (configuration not stated) | 23.6 | -9.8 | -4.0 | / | 16.0 | -12.9
CCN(CC)c1ccc(/C=C(/C#N)C(=O)NCc2ccccc2)o1 | 2.5 | 14.8 | -32.2 | 43.4 | 5.0 | 42.7
CC(C)NC(=O)Cn1cc(S(=O)(=O)N2CCCC2)c(S(=O)(=O)N2CCCC2)c1 | 34.4 | -33.8 | 0.0 | 0.6 | 20.2 | -46.2
Cc1ccc(/C=C/C(=O)NCc2ccncc2)cc1 | -16.4 | 8.4 | -2.7 | -3.6 | -5.1 | 18.3
CCCCn1c(/C=N/Nc2nc3ccccc3[nH]2)nc2ccccc21 | 3.5 | 0.8 | 4.3 | 3.4 | 14.5 | -3.7
O=C(CSc1nnc(C2CC2)n1CC1CCCO1)Nc1ccccc1Cl (configuration not stated) | 4.1 | 0.0 | 9.2 | 1.8 | / | 12.9
CCN(CC)c1ccc(C(=C2C=CC(=[N+](CC)CC)C=C2)c2ccccc2)cc1 | / | 94.5* | / | / | / | 94.5*
CC(=O)Nc1ccc(NC(=O)COC(=O)CCCc2c[nH]c3ccccc23)cc1 | / | -1.4 | 0.8 | 94.3* | 28.8 | 3.0
O=C(O)CCc1ccc(-c2cccs2)n1CC1CCCO1 (configuration not stated) | 0.2 | -3.2 | -1.4 | 98.8* | 20.7 | 11.8
O=C(NCCc1ccccc1)/C(=N\O)c1ccccc1 | 3.4 | 14.9 | -0.4 | -1.8 | -78.7* | 21.3
COC(=O)c1ccc(NC(=S)N2CCN(CCO)CC2)cc1 | 8.8 | 1.7 | 1.4 | -12.1 | 12.9 | 1.7
COc1ccc(NC(=O)n2ncc3c(C)cccc32)cc1OC | 30.8 | 30.3 | -6.3 | / | 4.6 | 53.4*
S=c1[nH]cc(Cc2ccccc2)s1 | -10.6 | 26.8 | -15.2 | 62.8 | -5.9 | 60.4*
CC(CN1CCCCC1)OC(=O)COc1ccc(Br)cc1 (configuration not stated) | -11.3 | 6.9 | -2.3 | -7.5 | 15.8 | 5.4
COc1cc(OC)cc(C(=O)NCC(=O)NC(C)c2ccccc2)c1 (configuration not stated) | 37.5 | 3.0 | -10.5 | 11.8 | 3.6 | -1.2
Cc1ccc(-c2nc3ccccc3nc2Cl)cc1 | 5.6 | 11.8 | 3.1 | 91.4* | -10.4 | 24.5
CC(C)(C)NC(=O)CN(Cc1cccs1)C(=O)CCN1CCc2ccccc21 | 32.8 | 9.8 | -4.7 | 72.4 | 5.2 | 33.9
O=S(=O)(c1ccc2ccccc2c1)N1CCN=C1SCc1cccnc1 | 0.6 | 4.7 | -12.2 | 99.0* | 12.4 | 12.3
Nc1c(C(=O)NC2CCCC2)sc2nc(-c3cccs3)ccc12 | -18.5 | 47.7 | 26.1 | 38.6 | 19.0 | 55.7*
Cc1ccc(S(=O)(=O)c2cc(Nc3ccccc3)ccc2O)cc1 | / | -3.9 | -27.0 | 99.5* | -57.5 | -2.1
O=C(O)CSc1cc(C(=O)c2ccccc2O)cn2c(=O)c3c(-c4ccccc4)csc3nc12 | -25.2 | -4.8 | 54.5* | 97.6* | 68.0 | 2.7
O=C(CSc1ccc([N+](=O)[O-])cc1)Nc1nnc(C2CC2)s1 | / | / | / | 4.1 | / | /
N#CC1=C(N)Oc2cc(O)ccc2C1c1cccs1 (configuration not stated) | -17.5 | -4.2 | -3.9 | 30.9 | 5.6 | -4.6
SMILES | PHOSPHO1 block | HSF1 inh | core dimer inh | ALR inh | AI-2 QS mod | HSF1 activator
O=C(c1ccccc1)c1nc2ccccc2n(CCCn2c(=O)c(C(=O)c3ccccc3)nc3ccccc32)c1=O | 10.5 | -1.7 | 29.9 | -15.6 | 18.2 | 2.4
O=C(CCN1CCOCC1)NNC(=S)NC(=O)c1ccccc1 | 19.1 | -1.9 | 1.7 | 98.6* | 41.7 | -14.3
O=C(CCC(=O)c1cccs1)Nc1ccc(N2CCCCC2)cc1 | 6.5 | -0.8 | 37.9 | 89.6* | 17.7 | 36.8
COc1ccc(C)cc1NC(=O)CSc1nc2ccccc2nc1N1CC(C)OC(C)C1 (configuration not stated) | 43.9 | -1.9 | -3.6 | -12.8 | 16.3 | -14.3
Cc1ccc(OCc2csc(N)n2)cc1 | -5.3 | 3.8 | -4.1 | -4.1 | -0.4 | -13.9
CCN1C(=O)CC(N2CCC(C(=O)OC)CC2)C1=O (configuration not stated) | 0.2 | 1.5 | -1.8 | 2.2 | 13.5 | 0.0
CCOC(=O)N1CCC(NC(=O)CSCc2nc(-c3ccccc3Cl)oc2C)CC1 | 38.2 | 30.3 | -13.4 | 62.0 | 1.7 | 43.7
CC1CCc2sc(C(=O)NNC(=S)NC3CC3)cc2C1 (configuration not stated) | -81.8 | 0.0 | -6.3 | 10.9 | 1.6 | -2.1
O=C(N/N=C/c1ccc(O)c([N+](=O)[O-])c1)c1ccncc1 | 22.5 | 0.1 | -3.2 | -8.2 | 31.6 | 4.2
COc1ccc(NC(=O)c2nn(C)c(=O)c3ccccc23)cc1S(=O)(=O)Nc1ccccc1Cl | 24.4 | 47.4 | 8.4 | -7.7 | 14.8 | 64.7*
O=C1c2ccc(Oc3cccc([N+](=O)[O-])c3)cc2C(=O)N1c1ccccn1 | 36.2 | -1.4 | 3.8 | -14.6 | 25.6 | 18.9
CCCN(Cc1cc2cc(OC)ccc2[nH]c1=O)C(=O)c1ccco1 | -8.5 | 21.0 | 1.1 | -29.0 | 7.0 | 22.3
O=C(CN1CCN(c2ccc(F)cc2)CC1)Nc1ccccc1[N+](=O)[O-] | 40.5 | -5.4 | 2.1 | 66.6 | 14.8 | 9.5
Cn1cc(CNC(=O)c2sc3cccc(Cl)c3c2Cl)cn1 | 28.8 | 57.2 | -1.6 | / | 15.5 | 89.9*
COC(=O)NCC(c1cccnc1)N1CCN(c2ccccc2)CC1 (configuration not stated) | -7.7 | 5.1 | 0.8 | 89.1* | 42.1 | -6.4
CC(/C=N/NC(=O)CCn1nnc2ccccc21)=C\c1ccccc1 | -9.0 | -2.7 | 2.6 | -4.3 | -11.1 | 5.7
CCCC(C)NS(=O)(=O)c1ccccc1 (configuration not stated) | -6.0 | -59.3* | 0.7 | -0.6 | 4.7 | -68.3
O=C(CN1C(=O)NC2(CCCC2)C1=O)Nc1cc(Cl)ccc1N1CCCC1 | 31.3 | 5.8 | -6.9 | 87.4* | 12.4 | 39.3
CC(Cc1ccccc1)C(=O)Nc1ccccc1 (configuration not stated) | -1.4 | -64.7* | -23.1 | -13.5 | 17.8 | -71.4
Cc1nc2ccccc2nc(=O)c1NNc1ccccc1 | -7.9 | 18.7 | / | / | 34.2 | 65.1*
Cc1cc(OCC(=O)NCCN2CCOCC2)cc(C)c1Cl | 24.0 | -2.2 | 7.7 | 1.5 | 15.9 | -13.0
